Data on 8 compounds can be found in ChEMBL document CHEMBL1152621, “Synthesis and discovery of pyrazole-5-carbohydrazide N-glycosides as inducer of autophagy in A549 lung cancer cells” (Bioorg Med Chem, 2009).

Structures are written as SMILES. Active and inactive are the calls of the source. The calls are words filed in the database; no cut-off is given here.

The subject of data set [1] is A549. Nature of the data set: Induction of necrosis in human A549 cells at 20 uM after 48 hrs assessed as increase in LDH release. The following applies: a549, 48 h. The data set is classed as cell-based. The procedure, abridged: (§1)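 A549 treated 48 h at 20 or 40 µM, 0.1% DMSO control; culture medium collected and LDH release measured with a commercial lactate dehydrogenase kit; mean ± SE, n = 3.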
For orientation: Release of lactate dehydrogenase indicates damage to the cell membrane.

Data set [2] has as its system A549. Nature of the data set: Effect on cell morphology in human A549 cells assessed as decrease in cell number at 20 uM after 24 hrs by phase contrast microscopy. Format: functional, cell-based. The procedure, abridged:
(§2)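 A549 in RPMI 1640 with 10% bovine calf serum, 80 U/ml gentamicin, 37 °C, 5% CO2; seeded at 6250/cm2. Treated with compound or left untreated for 24 or 48 h. Morphology (vacuoles, cell number) photographed at 400× under inverted phase contrast microscope.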

The test system of data set [3] is A549. Nature of the data set: Induction of autophagy in human A549 cells assessed as increase in LC3-II protein level at 20 uM after 24 hrs by Western blot. The data set is classed as functional, cell-based. In outline: (§3)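 A549 treated 24 or 48 h at 20 or 40 µM. Lysis in 0.5% SDS/Tris pH 7.5 buffer with protease inhibitors; Bradford protein; 15% SDS-PAGE, PVDF, milk block; anti-LC3b, anti-p62, anti-β-actin overnight 4 °C, HRP secondaries, chemiluminescence on X-ray film. Levels normalized to β-actin, expressed as percent of control.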
(In western blotting, separated proteins are transferred to a membrane and probed.)

In data set [4] the test system is A549. Put plainly: Induction of autophagy in human A549 cells assessed as decrease in p62 protein level at 20 uM after 24 hrs by Western blot. Format: functional, cell-based. In outline: as §3
Data set [5] has as its system A549. Nature of the data set: Effect on cell morphology in human A549 cells assessed as decrease in cell number at 20 uM after 48 hrs by phase contrast microscopy. The data set is classed as functional, cell-based. In outline:
as §2

Data set [6] deals with A549. Put plainly: Growth inhibition of human A549 cells after 48 hrs by sulforhodamine B assay. Format: functional, cell-based. To be noted: A549, 48 h. In outline: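 A549 (RPMI 1640, 10% bovine calf serum, seeded 6250/cm2) exposed 24 h after seeding to compound at 10, 20 or 40 µM, 0.1% DMSO control, for 24 or 48 h. TCA fixation 1 h at 4 °C, 0.4% SRB in 1% acetic acid, dye dissolved in 10 mM Tris base pH 10.5, OD 510 nm; mean ± SE, n = 3.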
On the technique in general: Sulforhodamine B stains cellular protein and so reports cell mass.

For data set [7], the system named is A549. Put plainly: Induction of autophagy in human A549 cells assessed as decrease in p62 protein level at 20 uM after 48 hrs by Western blot. Format: functional, cell-based. In outline: as §3
In data set [8] the test system is A549. Nature of the data set: Induction of autophagy in human A549 cells assessed as increase in LC3-II protein level at 20 uM after 48 hrs by Western blot. Format: functional, cell-based. In outline: as §3
Data set [9] concerns A549. Nature of the data set: Induction of necrosis in human A549 cells at 40 uM after 48 hrs assessed as increase in LDH release. The following applies: a549, 48 h. The data set is classed as cell-based. The procedure, abridged:
as §1

Data set [10] concerns A549. Nature of the data set: Effect on cell morphology in human A549 cells assessed as induction of vacuolization at 20 uM after 24 hrs by phase contrast microscopy. The data set is classed as functional, cell-based. The procedure, abridged:
as §2

Data set [11] deals with A549. Nature of the data set: Induction of autophagy in human A549 cells assessed as increase in LC3-II protein level at 40 uM after 24 hrs by Western blot. Format: functional, cell-based. The procedure, abridged: as §3
Data set [12] has as its system A549. Nature of the data set: Induction of autophagy in human A549 cells assessed as decrease in p62 protein level at 40 uM after 48 hrs by Western blot. The data set is classed as functional, cell-based. The procedure, abridged:
as §3

Data set [13] has as its system A549. Put plainly: Effect on cell morphology in human A549 cells assessed as decrease in cell number at 40 uM after 24 hrs by phase contrast microscopy. The data set is classed as functional, cell-based. In outline:
as §2

The subject of data set [14] is A549. Nature of the data set: Effect on cell morphology in human A549 cells assessed as induction of vacuolization at 40 uM after 24 hrs by phase contrast microscopy. Format: functional, cell-based. In outline:
as §2

Data set [15] concerns A549. Put plainly: Induction of autophagy in human A549 cells assessed as increase in LC3-II protein level at 40 uM after 48 hrs by Western blot. Format: functional, cell-based. In outline: as §3
Data set [16] deals with A549. Nature of the data set: Induction of autophagy in human A549 cells assessed as decrease in p62 protein level at 40 uM after 24 hrs by Western blot. Format: functional, cell-based. In outline: as §3
Data set [17] concerns A549. Put plainly: Effect on cell morphology in human A549 cells assessed as decrease in cell number at 40 uM after 48 hrs by phase contrast microscopy. Format: functional, cell-based. The procedure, abridged:
as §2

Data set [18] concerns A549. Nature of the data set: Effect on cell morphology in human A549 cells assessed as induction of vacuolization at 40 uM after 48 hrs by phase contrast microscopy. The data set is classed as functional, cell-based. In outline:
as §2

Take `CC(C)(C)c1ccc(Cn2nc(-c3ccc(Cl)cc3)cc2C(=O)NN[C@@H]2OC[C@@H](O)[C@H](O)[C@H]2O)cc1`: the Activity entry in data set [1] is recorded as “Non-toxic”; in data set [9] it was “Toxic”. Moreover, the outcome in data set [2], in data set [4], in [5], in data set [7], in data set [8] and in data set [10] was Active. Besides, the outcome in [3] was inactive. Further, the IC50 – broadly, the midpoint of a concentration-inhibition curve – in data set [6] is 13.9 µM.
Consider `CC(C)(C)c1ccc(Cn2nc(-c3ccccc3)cc2C(=O)NN[C@@H]2O[C@H](CO)[C@@H](O)[C@H](O)[C@H]2O)cc1`, for which the outcome in data set [11] was inactive. The outcome in [12], in data set [13], in [14], in [15], in data set [16] and in data set [17] was Active. Moreover, in data set [6], the midpoint of inhibition, the IC50, lay at 21.6 µM. The Activity entry in data set [9] is “Non-toxic”.
In turn, `O=C(NN[C@@H]1O[C@H](CO)[C@@H](O)[C@H](O)[C@H]1O)c1cc(-c2ccc(Cl)cc2)nn1Cc1ccccc1` had an IC50 in data set [6] of 31.8 µM. Also, in data set [9], the Activity result was “Non-toxic”.
Take `CC(C)(C)c1ccc(Cn2nc(-c3ccccc3)cc2C(=O)NN[C@@H]2OC[C@@H](O)[C@H](O)[C@H]2O)cc1`: the outcome in data set [11] was inactive. Moreover, the result in [12], in [13], in data set [14], in [15], in data set [16] and in data set [17] was Active. The IC50 in data set [6] was determined as 15.2 µM. The Activity entry in data set [9] is “Non-toxic”.
Turning to `COc1ccc(-c2cc(C(=O)NN[C@@H]3OC[C@@H](O)[C@H](O)[C@H]3O)n(Cc3ccc(C(C)(C)C)cc3)n2)cc1`, the result in [18] was Active. This compound also showed an IC50 in data set [6] of 24.9 µM. The Activity entry in data set [9] is listed as “Non-toxic”.
With `CC(C)(C)c1ccc(Cn2nc(-c3ccc(Cl)cc3)cc2C(=O)NN[C@@H]2O[C@H](CO)[C@@H](O)[C@H](O)[C@H]2O)cc1`, in data set [11], the result was inactive. In addition, the outcome in data set [12], in data set [13], in data set [14], in [15], in [16] and in data set [17] was Active. For the same compound, in [6], the midpoint of inhibition, the IC50, lay at 26.6 µM. In data set [9], the Activity result is recorded as “Non-toxic”.
For `O=C(NN[C@@H]1O[C@H](CO)[C@@H](O)[C@H](O)[C@H]1O)c1cc(-c2ccc(Cl)cc2)nn1Cc1ccc(Cl)nc1`, the outcome in [18] was Active. The concentration for half-maximal inhibition (IC50) in data set [6] was 35 µM. The Activity entry in data set [9] is “Non-toxic”.
For `COc1ccc(-c2cc(C(=O)NN[C@@H]3O[C@H](CO)[C@@H](O)[C@H](O)[C@H]3O)n(Cc3ccc(C(C)(C)C)cc3)n2)cc1`, in that order: “Active”, 38.9 µM and “Non-toxic”.
